This is an account of results in ChEMBL document CHEMBL4622933, “Targeting the TS dimer interface in bifunctional Cryptosporidium hominis TS-DHFR from parasitic protozoa: Virtual screening identifies novel TS allosteric inhibitors” (Bioorg Med Chem Lett, 2020).

Molecules are shown by their SMILES. Activity calls are given as the source filed them. The calls are words filed in the database; no cut-off is given here.

Data set [1] concerns Cryptosporidium hominis. The data set can be described thus: Inhibition of Cryptosporidium hominis thymidylate synthase assessed as H2F formation at 500 uM preincubated for 30 mins followed by addition of radiolabelled CH2H4F and dUMP by HPLC-coupled flow scintillation analysis relative to control. In short, it runs like this: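 Bifunctional C. hominis TS-DHFR is preincubated with compound for 30 min, then dUMP and radiolabelled CH2H4F are added to start the reaction. TS turnover of CH2H4F to H2F is followed by HPLC with radioactivity flow detection, and results are expressed as % inhibition.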

Data set [2] concerns the target Thymidylate synthase (TS) (Homo sapiens, UniProt P04818). The data set can be described thus: Inhibition of human TS at 500 uM relative to control. The settings on record: human thymidylate synthase enzyme (single protein). In short, it runs like this:
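Human TS enzyme is incubated with compound in the absence of dUMP, then TS activity is measured.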

A short description of data set [3]: Selectivity index, ratio of inhibition of human TS to inhibition of Cryptosporidium hominis thymidylate synthase-dihydrofolate reductase.
The test system of data set [4] is Cryptosporidium hominis. The data set can be described thus: Inhibition of Cryptosporidium hominis dihydrofolate reductase assessed as H4F formation at 500 uM preincubated for 30 mins followed by addition of radiolabelled H2F and dUMP by HPLC-coupled flow scintillation analysis relative to control. In short, it runs like this: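 DHFR activity of bifunctional C. hominis TS-DHFR uses a radiometric assay. Conversion of radiolabelled H2F to H4F is followed by HPLC, and % inhibition is reported. The assay is run as a counter-screen for compound aggregation and nonspecific effects.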

Data set [5] in a line: Inhibition of Cryptosporidium hominis thymidylate synthase assessed as H2F formation preincubated for 30 mins followed by addition of radiolabelled CH2H4F and active dUMP by HPLC-coupled flow scintillation analysis.
Data set [6] in a line: Inhibition of Cryptosporidium hominis thymidylate synthase assessed as H2F formation preincubated for 30 mins followed by addition of radiolabelled CH2H4F and inactive dUMP by HPLC-coupled flow scintillation analysis.

Chain of Thymidylate synthase (TS) (P04818 whole entry): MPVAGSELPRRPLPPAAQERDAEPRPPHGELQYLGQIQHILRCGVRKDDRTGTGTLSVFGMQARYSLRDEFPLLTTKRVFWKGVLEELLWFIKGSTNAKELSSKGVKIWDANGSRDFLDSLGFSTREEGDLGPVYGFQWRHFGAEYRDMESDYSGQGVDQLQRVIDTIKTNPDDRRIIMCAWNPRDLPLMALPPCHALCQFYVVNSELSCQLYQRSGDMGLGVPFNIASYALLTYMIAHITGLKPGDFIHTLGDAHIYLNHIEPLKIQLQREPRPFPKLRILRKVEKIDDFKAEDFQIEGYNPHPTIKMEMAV

A word on the inhibition: it is how much of the control response was suppressed. `OC(CNCc1ccc2c(c1)OCO2)CSc1cccs1` (centres undefined): the inhibition in data set [1] worked out at 43%.
Consider `OC(CNCc1ccc2c(c1)OCO2)COc1ccc(Br)cc1` (centres undefined), for which the inhibition in data set [1] turned out to be 26%.
Take `COc1cc(C(=O)O)ccc1OCC(O)CNCc1ccc2c(c1)OCO2` (centres undefined): the inhibition in data set [1] was under 5%.
As for `O=C(O)CCC(=O)Nc1ccc(S(=O)(=O)Nc2ccc(C(F)(F)F)cc2)cc1`, the inhibition result in data set [1] is “inactive”.
Regarding `OC(CNCc1ccc2c(c1)OCO2)CSc1ccccc1` (centres undefined), the inhibition in data set [1] is 34%.
With `OC(CNCc1ccc2c(c1)OCO2)COc1ccc(F)cc1` (centres undefined), the inhibition in data set [1] is 7%.
Turning to `COc1ccc(Cn2c(=O)c3[nH]cnc3n(-c3cccc([S+](C)[O-])c3)c2=O)cc1` (centres undefined), the inhibition in data set [1] is under 5%.
Regarding `CC(C)(CC(=O)O)CC(=O)NCc1c(Cl)cccc1Oc1ccccc1`, the inhibition result in data set [1] is “inactive”.
Turning to `Cc1ccccc1-n1c(=O)n(Cc2ccc(C(=O)O)cc2)c(=O)c2[nH]cnc21`, the inhibition in data set [1] was under 5%.
Still for that read-out and setting: to `COc1ccccc1OCC(O)CNCc1ccc2c(c1)OCO2` (centres undefined) belongs under 5%.
As a reminder, the IC50 is the midpoint of a concentration-inhibition curve. As to `Cc1cc(Cl)cc(Br)c1OCC(O)CNCc1ccc2c(c1)OCO2` (centres undefined), testing at 500 µM in data set [2] gave an inhibition of 50%. For the same compound, the inhibition was determined as 83% in data set [1] and 19% in data set [4]. Besides, in data set [3], the Ratio turned out to be 2. In addition, the values for the IC50 in data set [5] and in data set [6] were 304 µM and 172 µM, respectively.
For `COc1cc(C(C)=O)ccc1OCC(O)CNCc1ccc2c(c1)OCO2` (centres undefined), in data set [1], the inhibition is 20%.
On the same count and under the same terms, to `CCOC(=O)CNC(=O)CSc1nc2ccccc2c(=O)[nH]1` belongs “inactive”; to `CCCCNC1N=C(c2ccccc2)c2ccccc2N(C)C1=O` (centres undefined), 15%; to `Cc1ccc(C)c(OCC(O)CNCc2ccc3c(c2)OCO3)c1C` (centres undefined), 48%.
Take `OC(CNCc1ccc2c(c1)OCO2)COc1ccc(-c2ccccc2)cc1` (centres undefined): the inhibition in data set [1] was found to be 87%; in data set [4] it was 26%.
With `OC(CNCc1ccc2c(c1)OCO2)COc1ccc(Cl)c(Cl)c1` (centres undefined), the inhibition in data set [1] stood at 83%; in data set [4] it was 60%.
As to `CC(=O)c1ccc(OCC(O)CNCc2ccc3c(c2)OCO3)cc1` (centres undefined), the inhibition in data set [1] was found to be 55%.
Same read-out and setting: to `COc1cc(NC(=O)NCc2cccnc2)cc(C(F)(F)F)c1` belongs 46%.
As for `OC(CNCc1ccc2c(c1)OCO2)COc1ccc(-c2csnn2)cc1` (centres undefined), the inhibition in data set [1] is 76%; in data set [4], 6%.
As to `Cc1ccc(OCC(O)CNCc2ccc3c(c2)OCO3)cc1C` (centres undefined), the inhibition in data set [1] was determined as 55%.
